Screening data (PubChem)
Shown are actives, neighbours in structure and some others; about 1.6% of the full set was active somewhere.
PPC-1+TRAIL kill: compounds killing PPC-1 cancer cells with TRAIL present, primary screen, TRAIL potentiator project, ATPLite luminescence, uHTS; 220,000 tested, 0.41% active; cell killing (% activity), % at 4 µM or 5 µM; PPC-1 cells + TRAIL, ATPLite viability luminescence;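 active means cell killing above 50% in the first pass at 4 µM, then a duplicate retest at 5 µM averaging 50% or more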;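 further: plate controls were cells with TRAIL plus DMSO for no effect and medium-only wells lacking cells for full effect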
C8 TRAIL sens: viability loss with TRAIL in NB7+C8 cells, primary screen, TRAIL sensitizer project, cell-based, ATPlite luminescence. AID 624354, 2012. inhibition (viability loss, TRAIL sensitization), % at 10 µM. 360,000 tested, 1% active;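 active means compounds causing at least 50% loss of cell viability in the single-dose screen, relative to plate controls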
FLuc stim CS: FLuc activators, initial screening, artefact control for FLuc-dependent activation tests, biochemical, ATPlite luminescence. Luciferin 4-monooxygenase (Photinus pyralis), P08659. ATPlite luciferase biochemical, 10 min; 0 = ATP-free wells, 1 = DMSO control. activation factor at 10 µM. 200,000 tested, under 10 active. AID 1027, 2008;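 active means luciferase activation factor, scaled between plate controls, of at least 2 with compound at 10 µM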
Target sequence (P08659 whole entry, looked up): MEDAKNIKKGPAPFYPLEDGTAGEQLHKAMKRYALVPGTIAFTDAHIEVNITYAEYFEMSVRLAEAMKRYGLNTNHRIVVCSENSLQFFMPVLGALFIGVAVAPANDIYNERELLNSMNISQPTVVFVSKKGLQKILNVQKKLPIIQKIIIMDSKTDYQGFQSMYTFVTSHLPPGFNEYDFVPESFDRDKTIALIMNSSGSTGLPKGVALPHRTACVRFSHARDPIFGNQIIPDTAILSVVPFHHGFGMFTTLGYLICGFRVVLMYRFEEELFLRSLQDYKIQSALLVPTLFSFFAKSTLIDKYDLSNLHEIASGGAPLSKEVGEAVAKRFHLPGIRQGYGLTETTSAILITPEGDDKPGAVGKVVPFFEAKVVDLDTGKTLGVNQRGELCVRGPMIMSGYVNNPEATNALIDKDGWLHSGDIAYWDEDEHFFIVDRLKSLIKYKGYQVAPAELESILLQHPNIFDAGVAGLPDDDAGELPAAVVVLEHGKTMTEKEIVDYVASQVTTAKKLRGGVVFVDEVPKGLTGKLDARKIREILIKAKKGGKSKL
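System: luciferase plus luciferin reagent, cell-free; medium: PBS as buffer for the ATP substrate; dosing: test compounds dosed from 2 mM stocks in 100% DMSO; timing: 10 min post-reagent at room temperature; measured by: luminescence measurement of luciferase light output; evaluation: luciferase activation, seen as luminescence increase over controls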
FLuc inh counter: firefly luciferase enzyme inhibitors, primary screen, artefact control for luciferase-based inhibitor screens, biochemical, luminescence, ATPLite; 200,000 tested, 1.5% active; inhibition, % at 10 µM; Luciferin 4-monooxygenase (Photinus pyralis), P08659; 10 min;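 active means inhibition above about 50% when tested at 10 µM, limit read from the data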
* marks the source's active call; other numbers are inactive results.

How did O=C(Nc1nc2ccc(S(=O)(=O)N3CCCC3)cc2s1)c1ccccn1 do in these assays?
PPC-1+TRAIL kill: 6.8; C8 TRAIL sens: 16.6; FLuc stim CS: 1; FLuc inh counter: 0.0

How did O=C(NCC(=O)N1CCCCCCC1)c1ccc(Cl)c(Cl)c1 do in these assays?
C8 TRAIL sens: -19.3

Results for Cc1nn2cc(-c3ncc(C(F)(F)F)cc3Cl)cnc2c1Br ?
PPC-1+TRAIL kill: 36.8; C8 TRAIL sens: 12.2; FLuc stim CS: 0.7; FLuc inh counter: 25.5

How did O=C(Cn1ncc(Cl)c(Cl)c1=O)NC(=O)NC1CCCCC1 do in these assays?
C8 TRAIL sens: 93.5*

What do the screens show for `Cn1ncc2c(O/N=C(\N)c3ccc(C(C)(C)C)cc3)ncnc21`?
PPC-1+TRAIL kill: 18.7; C8 TRAIL sens: 92.1*

Results for CC(=O)Nc1ccc(/C=C2\Sc3ccccc3C2=O)cc1 ?
PPC-1+TRAIL kill: 4.7; C8 TRAIL sens: -3.3

How did Cc1cc(NC(=O)CN(C)C)c([N+](=O)[O-])cc1C do in these assays?
PPC-1+TRAIL kill: -9.2; C8 TRAIL sens: -4.9; FLuc stim CS: 1; FLuc inh counter: -3.0

What do the screens show for `COc1ccc(-c2cn3ccccc3n2)cc1OC`?
PPC-1+TRAIL kill: 30.6; C8 TRAIL sens: 60.3*; FLuc stim CS: 0.2; FLuc inh counter: 76.9*

Results for CN=c1scc(-c2ccc([N+](=O)[O-])cc2)n1/N=C/c1ccco1 ?
PPC-1+TRAIL kill: 4.5; C8 TRAIL sens: 5.5; FLuc stim CS: 0.9; FLuc inh counter: 8.3

Results for CCOc1ccc(-c2cc(C(=O)NCCCN3CCCC3)c3ccccc3n2)cc1 ?
C8 TRAIL sens: 30.2

Results for Clc1ccc(OCc2nc(-c3ccccn3)no2)c(Br)c1 ?
PPC-1+TRAIL kill: 44.9; C8 TRAIL sens: 51.9*; FLuc stim CS: 0.3; FLuc inh counter: 70.3*

Results for Cc1nn(-c2ccccc2)c(Cl)c1CN(C(=O)CCl)c1ccc(Cl)cc1 ?
PPC-1+TRAIL kill: -3.3; C8 TRAIL sens: 97.3*; FLuc stim CS: 1.1; FLuc inh counter: -7.4

How did CN(C)c1ccc(-c2nc3cc(N)ccc3o2)cc1 do in these assays?
C8 TRAIL sens: 82.9*

Results for Cn1c(NC(=O)c2cc(-c3ccc4c(c3)OCO4)nc3ccccc23)cc(=O)n(C)c1=O ?
PPC-1+TRAIL kill: 41.1; C8 TRAIL sens: 38.1; FLuc stim CS: 0.3; FLuc inh counter: 71.6*

How did COC(=O)c1ccc(C2c3[nH]c4ccccc4c3C[C@H]3C(=O)N(C)CC(=O)N23)cc1 (some centres not stated) do in these assays?
C8 TRAIL sens: -6.6

How did CCS(=O)(=O)c1nc2ccccc2n1Cc1ccccn1 do in these assays?
PPC-1+TRAIL kill: 10.9; C8 TRAIL sens: 3.7; FLuc stim CS: 1; FLuc inh counter: -4.2

Results for Cc1cccc(/C(N)=N/OC(=O)N2c3ccccc3Sc3ccccc32)c1 ?
PPC-1+TRAIL kill: -2.9; C8 TRAIL sens: -11.5; FLuc stim CS: 1; FLuc inh counter: -2.5

Results for CN(C)c1ccc(/C=C/c2ccncc2)cc1 ?
PPC-1+TRAIL kill: 19.4; C8 TRAIL sens: 12.1; FLuc stim CS: 0.9; FLuc inh counter: 6.4

Results for CSc1ccccc1-c1nnc(-c2ccccc2)o1 ?
PPC-1+TRAIL kill: 10.2; C8 TRAIL sens: 38.9; FLuc stim CS: 0.4; FLuc inh counter: 64.2*

What do the screens show for `C[C@@H](c1ccccc1)N1C[C@@H](COCc2ccccc2)Oc2cc(N3CC[C@@H](N(C)C)C3)ccc2S1(=O)=O`?
C8 TRAIL sens: 34.2

How did COc1cccc(NC(=S)N2CCN(S(C)(=O)=O)CC2)c1 do in these assays?
C8 TRAIL sens: -2.0

How did CCOC(=O)c1sc(NC(=O)c2ccccc2OC)nc1C do in these assays?
PPC-1+TRAIL kill: 28.2; C8 TRAIL sens: 60.9*; FLuc stim CS: 0.4; FLuc inh counter: 61.6*

Results for COc1cc(/C=N/Nc2nc3ccccc3[nH]c2=O)ccc1O ?
PPC-1+TRAIL kill: 9.8; C8 TRAIL sens: -2.3; FLuc stim CS: 0.5; FLuc inh counter: 50.0*

How did COc1cccc(C(=O)OCC(=O)Nc2cc(C)on2)c1OC do in these assays?
C8 TRAIL sens: 5.2
